Calls of active or inactive are those of the source. The calls are words filed in the database; no cut-off is given here.
What was measured:
HEK293 [1] = test: Inhibition of [3H]adenine binding to adenine 1 receptor in HEK293 cells at 100 uM by liquid scintillation counting; type: cell-based; conditions: Homo sapiens
HEK293 [2] = test: Selectivity ratio of Ki for adenine 1 receptor in HEK293 cells to Ki for adenine 1 receptor in rat brain cortical membrane; type: cell-based
[3] = Displacement of [3H]adenine from adenine 1 receptor in HEK293 cells by liquid scintillation counting; type: cell-based, Homo sapiens
Rattus norvegicus [4] = species on record: Rattus norvegicus; test: Inhibition of [3H]adenine binding to adenine 1 receptor in rat brain cortical membrane at 100 uM by liquid scintillation counting; type: cell membranes
Outline: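 Aqueous solutions were autoclaved or heated >90 °C for ≥10 min to destroy bacterial binding sites. […] Filtered on GF/B with ice-cold Tris washes, then scintillation counted. Percent inhibition ± SEM.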

Rattus norvegicus [5] = species on record: Rattus norvegicus; test: Inhibition of [3H]adenine binding to adenine 1 receptor in rat brain cortical membrane at 30 uM by liquid scintillation counting; type: cell membranes
Rattus norvegicus [6] = species on record: Rattus norvegicus; test: Inhibition of [3H]adenine binding to adenine 1 receptor in rat brain cortical membrane at 250 uM by liquid scintillation counting; type: cell membranes
[7] = Agonist activity at rat adenine 1 receptor expressed in human 1321N1 cells assessed as inhibition of isoproterenol-induced [3H]cAMP formation at 50 uM by scintillation counting relative to adenine; type: functional
Outline: (§1)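 1321N1 astrocytoma cells stably expressing rat Ade1R (retroviral pLXSN, G418 800 μg/mL), grown on 24-well plates. Cells washed and held 2 h at 37 °C in HBSS pH 7.3. Compound added together with 3 nM isoproterenol for 10 min at 37 °C, then stopped with hot EDTA/Triton lysis. cAMP measured by [3H]cAMP competition with calf adrenal binding protein and filtration, read against a 0–40 pmol standard curve. Result given as % of isoproterenol alone; n = 3.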

1321-N1 [8] = test: Inhibition of [3H]adenine uptake at rat adenine 1 receptor expressed in human 1321N1 cells at 100 uM after 1 min by liquid scintillation counting; type: cell-based
[9] = Agonist activity at rat adenine 1 receptor expressed in human 1321N1 cells assessed as inhibition of isoproterenol-induced [3H]cAMP formation at 250 uM by scintillation counting relative to adenine; type: functional; outline: as §1
1321-N1 [10] = test: Inhibition of [3H]adenine uptake at rat adenine 1 receptor expressed in human 1321N1 cells at 1 mM after 1 min by liquid scintillation counting; type: cell-based
[11] = Agonist activity at rat adenine 1 receptor expressed in human 1321N1 cells assessed as inhibition of isoproterenol-induced [3H]cAMP formation at 1 uM by scintillation counting; type: functional
[12] = (§2) Agonist activity at rat adenine 1 receptor expressed in human 1321N1 cells assessed as inhibition of isoproterenol-induced [3H]cAMP formation by scintillation counting; type: functional, cell-based
1321-N1 [13] = test: as §2; type: functional, cell-based
HEK293 [14] = test: Selectivity ratio of Ki for adenine 1 receptor in rat brain cortical membrane to Ki for adenine 1 receptor in HEK293 cells; type: cell-based
1321-N1 [15] = test: Antagonist activity at rat adenine 1 receptor expressed in human 1321N1 cells assessed as change in adenine IC50 for inhibition of isoproterenol-induced [3H]cAMP formation at 10 uM by scintillation counting; type: functional, cell-based
Outline: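 Retrovirally transduced 1321N1 astrocytoma cells stably expressing rat Ade1R, 24-well culture, washed and preincubated in Hepes-buffered HBSS pH 7.3, 2 h, 37 °C. […] Hot EDTA/Triton lysis. cAMP measured by competition with [3H]cAMP for calf adrenal binding protein, filtered, scintillation counting.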

1321-N1 [16] = test: Agonist activity at rat adenine 1 receptor expressed in human 1321N1 cells assessed as inhibition of isoproterenol-induced [3H]cAMP formation at 500 uM by scintillation counting; type: functional, cell-based; outline: as §1
1321-N1 [17] = test: Activity at rat adenine 1 receptor expressed in human 1321N1 cells assessed as complete inhibition of cAMP formation at 250 uM; type: cell-based; outline: as §1
1321-N1 [18] = test: Agonist activity at rat adenine 1 receptor expressed in human 1321N1 cells assessed as inhibition of isoproterenol-induced [3H]cAMP formation at 30 uM by scintillation counting; type: functional, cell-based; outline: as §1
1321-N1 [19] = test: Agonist activity at rat adenine 1 receptor expressed in human 1321N1 cells assessed as inhibition of isoproterenol-induced [3H]cAMP formation at 250 uM by scintillation counting; type: functional, cell-based; outline: as §1

Row | Compound | Ratio Ki (HEK293 [2]) | Ki [3] [µM] | inhibition (Rattus norvegicus [4]) [%] | also measured
1 | OCCNc1ncnc2[nH]cnc12 | 4 | 100 |  | inhibition (HEK293 [1]): 58%
2 | Nc1nc(Cl)nc2c1ncn2[C@@H]1O[C@H](CO)[C@@H](O)[C@H]1O |  |  | 1 | 
3 | NCCCNc1ncnc2[nH]cnc12 |  |  | 49 | 
4 | Nc1ncnc2[nH]ccc12 |  |  | 21 | 
5 | CCCCOc1nc(N)c2ncn(CC)c2n1 |  |  | 4 | 
6 | CCCSc1nc2c(N)ncnc2[nH]1 |  |  |  | inhibition (Rattus norvegicus [5]): 0%
7 | Nc1ncnc2c1ncn2CCN1CCNCC1 |  | > 100 |  | inhibition (HEK293 [1]): 0%; inhibition (Rattus norvegicus [6]): 28%
8 | Nc1ncnc2c1ncn2CCc1ccncc1 |  | > 100 |  | inhibition (HEK293 [1]): 44%; inhibition (Rattus norvegicus [6]): 46%
9 | Nc1ncnc2c1N=CC2 |  |  | 39 | 
10 | CC(C)(C)OC(=O)NCCNc1ncnc2[nH]cnc12 |  |  | 21 | 
11 | CCn1cnc2c(NC3CCCC3)ncnc21 |  |  | 5 | 
12 | Nc1ncnc2[nH]c(N3CCCC3)nc12 | > 2.4 | > 100 |  | inhibition (HEK293 [1]): 18%
13 | Nc1ncnc2[nH]c(-c3cccc(C(F)(F)F)c3)nc12 |  |  | 23 | 
14 | ONc1ncnc2[nH]cnc12 | 19 | 9.53 |  | Efficacy [7]: 51%; inhibition (1321-N1 [8]): Active
15 | Nc1ncnc2c1ncn2Cc1ccccc1 |  |  | 15 | 
16 | CN(C)c1nc2c(N)ncnc2[nH]1 | 14.8 | 34.1 |  | inhibition (1321-N1 [8]): Active; inhibition at 250 µM ([9]; Rattus norvegicus, 1321-N1): 137%
17 | Nc1[nH]cnc2ncnc1-2 [ADENINE] |  | 0.0471 |  | inhibition (1321-N1 [10]): Active; inhibition at 1 µM [11]: 35%; IC50 [12]: 0.00829 µM; Activity (1321-N1 [13]): Dose-dependent effect
18 | Nc1ncnc2ncn(Cc3ccccc3)c12 |  |  | 11 | 
19 | CCn1cnc2c(NCCc3ccccc3)ncnc21 |  |  | 3 | 

Row | Compound | Ratio Ki (HEK293 [2]) | Ki [3] [µM] | inhibition (Rattus norvegicus [4]) [%] | also measured
20 | CCn1cnc2c(N)nc(NCCc3ccccc3)nc21 |  |  | 3 | 
21 | Nc1ccnc2[nH]cnc12 | 0.7 | 7.89 |  | 
22 | Nc1ncnc2[nH]c(Sc3ccccc3)nc12 |  |  |  | inhibition (Rattus norvegicus [5]): 0%
23 | CCn1cnc2c(OCCc3ccccc3)ncnc21 |  |  | 4 | 
24 | Nc1ncnc2[nH]c(-c3ccccc3)nc12 |  |  | 16 | 
25 | CCNc1ncnc2[nH]cnc12 | 6 | 100 |  | inhibition (HEK293 [1]): 59%
26 | Nc1ncnc2c1ncn2CCc1ccccc1 | 2 | 100 |  | inhibition (HEK293 [1]): 57%
27 | Nc1ncnc2c1ncn2CC(N)C(=O)O (racemic) | 0.58 | 6.23 |  | 
28 | Nc1ncnc2c1ncn2CCc1ccccn1 | > 22 | 100 |  | inhibition (HEK293 [1]): 58%
29 | Nc1ncnc2[nH]c(O)nc12 | 4.1 | 110 |  | 
30 | Nc1nc(OCCc2ccccc2)nc2[nH]cnc12 |  |  | 24 | 
31 | CCCCC#Cc1nc(N)c2ncn([C@@H]3O[C@H](CO)[C@@H](O)[C@H]3O)c2n1 |  |  | 5 | 
32 | CCOc1ncnc2c1ncn2C1CCCCC1 |  |  | -1 | 
33 | Nc1nc(OCCC2CCCCC2)nc2[nH]cnc12 |  |  | -5 | 
34 | CC(=O)Nc1ncnc2[nH]cnc12 | 0.18 | 0.515 |  | Ratio Ki (HEK293 [14]): 5.5; Activity (1321-N1 [15]): inactive; inhibition (1321-N1 [8]): Active; Efficacy [9]: 77%
35 | NNc1ncnc2[nH]cnc12 | 13 | 17.5 |  | 
36 | CCCCC(CC)n1cnc2c(N)ncnc21 (stereo not drawn) |  |  | 12 | 
37 | CCSc1nc2c(N)ncnc2[nH]1 |  |  |  | inhibition (Rattus norvegicus [5]): 0%
38 | Nc1nc(C#Cc2ccccc2)nc2c1ncn2[C@@H]1O[C@H](CO)[C@@H](O)[C@H]1O |  |  | 0 | 

Row | Compound | Ratio Ki (HEK293 [2]) | Ki [3] [µM] | inhibition (Rattus norvegicus [4]) [%] | also measured
39 | Nc1ncnc2c1ncn2[C@H]1C[C@H](O)[C@@H](CO)O1 [DEOXYADENOSINE] | > 9 | > 100 |  | inhibition (HEK293 [1]): 29%
40 | Nc1ncnc2[nH]c(/C=C/c3ccccc3)nc12 | 0.67 | 12.2 |  | 
41 | Nc1nc2[nH]cnc(N)c-2n1 | 0.005 | 0.0341 |  | Ratio Ki (HEK293 [14]): 190; inhibition (1321-N1 [16]): Active; inhibition (1321-N1 [8]): Active
42 | NCCNc1ncnc2[nH]cnc12 |  |  | 58 | 
43 | CCn1cnc2c(N)nc(Cl)nc21 |  |  | 1 | 
44 | CC(C)(C)OC(=O)NCCCNc1ncnc2[nH]cnc12 |  |  | 46 | 
45 | Nc1ncnc2[nH]c(N3CCNCC3)nc12 | 8.4 | 27.4 |  | Activity (1321-N1 [15]): inactive; inhibition (1321-N1 [8]): Active; Efficacy [9]: 52%
46 | CSc1nc2c(N)ncnc2[nH]1 |  |  |  | inhibition (Rattus norvegicus [5]): 10%
47 | Nc1ncnc2c1ncn2CCc1cccnc1 | 1.3 | > 100 |  | inhibition (HEK293 [1]): 41%
48 | Nc1[nH]cnc2nc(NCc3ccccc3)nc1-2 | 4.9 | 32.9 |  | 
49 | Nc1ncnc2[nH]c(N3CCCCC3)nc12 | 8.1 | 31.7 |  | inhibition (1321-N1 [17]): Active; inhibition (1321-N1 [8]): Active; inhibition (1321-N1 [18]): Active
50 | Nc1ncnc2c1ncn2C1CCCCC1 |  |  | -6 | 
51 | Nc1ncnc2c1ncn2CCN1CCOCC1 | 1.8 | 5.49 |  | inhibition (1321-N1 [8]): Active; inhibition (1321-N1 [19]): Active
52 | Nc1ncnc2[nH]c(C#Cc3ccccc3)nc12 |  |  |  | inhibition (Rattus norvegicus [5]): 19%
53 | Nc1[nH]ccc2ncnc1-2 | 1 | 6.68 |  | 
54 | CCn1cnc2c(N)nc(OCCc3ccccc3)nc21 |  |  | 7 | 
55 | O=c1[nH]cnc2cc[nH]c12 |  |  | 0 | 
56 | Nc1ncnc2c1ncn2CCC(=O)O | 0.9 | 18.5 |  | 
57 | Nc1nc(Cl)nc2c1ncn2[C@H]1C[C@H](O)[C@@H](CO)O1 |  |  | 9 | 

From ChEMBL document CHEMBL1156038 (J Med Chem, 2009)
